Experiment [1] deals with U-937. The experiment in a line: Cell cycle arrest in human U937 cells assessed as accumulation at G1 phase at 5 uM after 30 hrs by propidium iodide staining based flow cytometry. It is filed as functional. Summed up:
(§1)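 U937 cells in RPMI with 10% FBS and antibiotics, kept at 200,000 cells/mL, exposed to compound at 5 µM (in DMSO). DNA content was read by flow cytometry and phases modelled with ModFit. Values are means of independent duplicates.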
On the technique in general: A flow cytometer gives signals particle by particle.

Experiment [2] addresses T1, NAD-dependent protein deacetylase sirtuin-1 (Homo sapiens) (UniProt Q96EB6).
T1 sequence (whole entry): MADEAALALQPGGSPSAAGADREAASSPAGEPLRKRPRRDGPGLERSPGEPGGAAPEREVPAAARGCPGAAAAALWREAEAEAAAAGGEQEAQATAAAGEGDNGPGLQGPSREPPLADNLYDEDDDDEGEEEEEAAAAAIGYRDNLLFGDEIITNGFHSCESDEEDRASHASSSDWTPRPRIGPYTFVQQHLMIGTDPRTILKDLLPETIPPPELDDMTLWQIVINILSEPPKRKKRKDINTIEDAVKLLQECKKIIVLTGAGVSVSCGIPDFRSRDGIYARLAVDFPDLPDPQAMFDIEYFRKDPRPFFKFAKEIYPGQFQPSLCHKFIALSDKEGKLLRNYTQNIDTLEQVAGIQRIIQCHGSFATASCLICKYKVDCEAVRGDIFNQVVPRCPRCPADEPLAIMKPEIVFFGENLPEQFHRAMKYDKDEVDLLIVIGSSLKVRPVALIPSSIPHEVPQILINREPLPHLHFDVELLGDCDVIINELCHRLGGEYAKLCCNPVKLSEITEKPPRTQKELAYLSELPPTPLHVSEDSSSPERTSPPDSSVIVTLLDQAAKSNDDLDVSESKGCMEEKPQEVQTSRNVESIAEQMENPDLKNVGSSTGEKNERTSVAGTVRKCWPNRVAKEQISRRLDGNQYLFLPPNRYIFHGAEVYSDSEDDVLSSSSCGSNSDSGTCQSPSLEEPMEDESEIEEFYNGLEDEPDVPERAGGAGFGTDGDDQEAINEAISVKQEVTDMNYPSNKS
The experiment in a line: Inhibition of recombinant human SIRT1 lysine deacetylase activity at 50 uM after 60 mins by fluorimetry relative to control. The gist of the method: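 Human SIRT1 expressed in E. coli BL21 and affinity-purified (1 µg) was reacted with acetylated p53 peptide (aa 379–382), 1 mM DTT and 200 µM NAD⁺, with compound at 50 µM, 60 min at 37 °C. Fluorescence was read at ex 360/em 450 nm. Results are mean and SD of four independent experiments as percent of untreated control.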

Experiment [3] addresses Histone deacetylase 1 (Homo sapiens) (UniProt Q13547). The experiment in a line: Inhibition of human recombinant GST-tagged HDAC1 expressed in Sf9 cells using Fluor de Lys as substrate at 5 uM after 0.5 hrs by fluorimetry. The gist of the method: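 GST-HDAC1 was expressed in Sf9 cells via baculovirus and purified on glutathione beads. Enzyme was incubated with Fluor de Lys acetyl-lysine substrate ±5 µM compound for 0.5 h at 37 °C, followed by developer for 30 min. Fluorescence was read at ex 360/em 460 nm and reported as percent of control activity.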

Experiment [4] concerns the target CREB-binding protein/Histone acetyltransferase p300 (Homo sapiens) (UniProt Q09472+Q92793). As to the kind of experiment: Inhibition of recombinant human p300/CBP using [3H]-acetyl CoA at 50 uM after 2 hrs by scintillation counting relative to control. It counts as protein assay. Summed up: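 CBP fragment (aa 1098–1877) expressed in E. coli BL21 and affinity-purified (1 µg) was incubated in HAT buffer with histone H4 peptide (aa 2–24, 10 µg) and 20 µM acetyl CoA carrying 0.5 µCi/mL [³H]-acetyl CoA, compound at 50 µM, for 2 h at 37 °C. Samples were spotted on P81 paper in triplicate, washed in TCA and acetone, and counted. Output is percent of untreated control.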

In experiment [5] the test system is U-937. The experiment in a line: Induction of apoptosis in human U937 cells assessed as caspase 3 activation at 5 uM after 30 hrs by FACS analysis. It counts as functional. Summed up: (§2)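 Caspase 3 activity was read in living U937 cells after 5 µM exposure. About 1×10^6 cells were washed twice in cold PBS and loaded 1 h on ice with cell-permeable fluorescent substrate FAM-DEVD-FMK. After washing, cells were analysed by FACS. Runs were in duplicate; values are mean ± SD.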

Experiment [6] deals with Histone deacetylase (Homo sapiens) (UniProt Q13547+O15379+Q9UBN7+Q92769+Q9UQL6+Q8WUI4+Q9BY41+Q96DB2+P56524+Q9UKV0+Q969S8). The experiment in a line: Inhibition of HDAC1 in human U937 cells assessed a increase in histone H3 acetylation in human U937 cells at 5 uM after 24 hrs by Western blot analysis. It is filed as cell-based. Particulars: U-937. Summed up:
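U937 cells were treated 24 h at 5 µM, then lysed in Triton extraction buffer. Histones were acid-extracted with 0.2 M HCl overnight at 4 °C and protein was quantified by Bradford. 10 µg of histone extract was run on 15% polyacrylamide gels and immunoblotted with pan-acetyl-histone H3 antibody.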
Background: Immunoblotting shows a protein as a band on a membrane.

Experiment [7] relates to U-937. As to the kind of experiment: Cell cycle arrest in human U937 cells assessed as accumulation at G2/M phase at 5 uM after 30 hrs by propidium iodide staining based flow cytometry. It is filed as functional. The gist of the method: as §1
Experiment [8] concerns U-937. The experiment in a line: Cell cycle arrest in human U937 cells assessed as accumulation at G1 phase at 5 uM after 48 hrs by propidium iodide staining based flow cytometry. It is filed as functional. Summed up: as §1
The test system of experiment [9] is U-937. The experiment in a line: Cell cycle arrest in human U937 cells assessed as accumulation at S phase at 5 uM after 48 hrs by propidium iodide staining based flow cytometry. It counts as functional. Summed up:
as §1

Experiment [10] relates to U-937. The experiment in a line: Cell cycle arrest in human U937 cells assessed as accumulation at G2/M phase at 5 uM after 48 hrs by propidium iodide staining based flow cytometry. It counts as functional. The gist of the method:
as §1

The nature of experiment [11]: Inhibition of HDAC in cell-free system.
The subject of experiment [12] is U-937. The experiment in a line: Cell cycle arrest in human U937 cells assessed as accumulation at G1 phase at 5 uM by propidium iodide staining based flow cytometry. It is filed as functional. Conditions: TDE = time-dependent effect. The gist of the method:
as §1

Experiment [13] has as its system U-937. The experiment in a line: Induction of human U937 cell differentiation into granulocytes assessed as expression of CD11c marker on cell membrane at 5 uM after 30 to 40 hrs by PI staining based FACS analysis. It counts as functional. The gist of the method: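 After 5 µM treatment, U937 cells were stained with PE-conjugated anti-CD11c; controls got PE mouse IgG1, 30 min at 4 °C in the dark. Cells were washed and taken up in PBS with propidium iodide (0.25 µg/mL), then read by FACS. Result is percent CD11c-positive/PI-negative cells, mean of independent quadruplicates.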

Experiment [14] in a line: Inhibition of DNMT in cell-free system.
Experiment [15] relates to U-937. As to the kind of experiment: Induction of apoptosis in human U937 cells assessed as caspase 3 activation at 5 uM after 40 hrs by FACS analysis. It counts as functional, cell-based. The gist of the method:
as §2

Activity calls are given as the source filed them. The rule behind the calls is not given here.

Histone deacetylase 1 (Homo sapiens), sequence (Q13547 whole entry): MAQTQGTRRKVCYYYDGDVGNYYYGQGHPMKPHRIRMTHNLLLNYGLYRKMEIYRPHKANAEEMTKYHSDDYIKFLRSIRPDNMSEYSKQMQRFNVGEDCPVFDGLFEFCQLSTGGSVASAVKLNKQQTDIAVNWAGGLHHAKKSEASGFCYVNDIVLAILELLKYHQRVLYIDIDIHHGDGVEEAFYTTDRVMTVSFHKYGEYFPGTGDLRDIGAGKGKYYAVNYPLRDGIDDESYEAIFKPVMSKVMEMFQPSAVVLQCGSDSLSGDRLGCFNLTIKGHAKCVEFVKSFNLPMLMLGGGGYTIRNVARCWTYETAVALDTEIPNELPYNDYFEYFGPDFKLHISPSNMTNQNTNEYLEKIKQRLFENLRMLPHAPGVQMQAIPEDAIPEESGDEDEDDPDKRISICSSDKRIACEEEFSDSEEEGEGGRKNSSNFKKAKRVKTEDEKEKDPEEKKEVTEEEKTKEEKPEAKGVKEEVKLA

For `O=C(CCCCCCC(=O)Nc1ccccc1)NO`, in experiment [1], the outcome was Active.

Regarding `O=C(NCCSSCCNC(=O)/C(Cc1ccccc1)=N/O)/C(Cc1ccccc1)=N/O`, the inhibition result in experiment [2] and in [3] was “Active” each time. For the same compound, the Activity in experiment [1] was 80%. Moreover, the inhibition entry in [4] is “inactive”. Further, the “caspase 3 activation” value in experiment [5] worked out at 30%. Moreover, the result in experiment [6] was Active.

With `O=C(NCCSSCCNC(=O)/C(Cc1ccc(O)c(Cl)c1)=N/O)/C(Cc1ccc(O)c(Cl)c1)=N/O`, the inhibition result in experiment [2] and in [3] was “Active” throughout. The Activity in experiment [1] came out at 80%. For the same compound, in experiment [4], the inhibition result was “inactive”. The “caspase 3 activation” value in [5] is 30%. Besides, the result in experiment [6] was Active.

On to `O=C(NCCCSSCCCNC(=O)/C(Cc1ccc(O)c(Br)c1)=N/O)/C(Cc1ccc(O)c(Br)c1)=N/O`, for which, in experiment [3], the inhibition entry was “inactive”.

With `O=C(NCCSSCCNC(=O)/C(Cc1ccc(O)cc1)=N/O)/C(Cc1ccc(O)cc1)=N/O`, the inhibition entry in experiment [2] and in experiment [3] was “Active” in each case. In addition, the Activity in experiment [1] is given as 80%. In experiment [4], the inhibition result is “inactive”. Also, the “caspase 3 activation” value in experiment [5] worked out at 30%. Also, the outcome in experiment [6] was Active.

With `COCCNC(=O)/C(Cc1ccc(O)c(Br)c1)=N/O`, the inhibition entry in experiment [3] is “inactive”.

As for `C=CC/C=C\C/C=C\CCCCCCCc1cccc(O)c1C(=O)O`, the inhibition entry in experiment [4] was “Active”.

As to `O=C(NCCSSCCNC(=O)/C(Cc1ccc(O)c(I)c1)=N/O)/C(Cc1ccc(O)c(I)c1)=N/O`, the inhibition entry in experiment [2] and in experiment [3] was “Active” throughout. Further, in experiment [1], the Activity is listed as 80%. The inhibition entry in [4] was “inactive”. Further, the “caspase 3 activation” value in experiment [5] was 30%. Also, the result in [6] was Active.

For `O=C(NCCO)/C(Cc1ccc(O)c(Br)c1)=N/O`, in experiment [3], the inhibition entry was “inactive”.

For `O=C1C=CC2(C=C1Br)CC(C(=O)NCCSSCCNC(=O)C1=NOC3(C=CC(=O)C(Br)=C3)C1)=NO2` (stereo not given), the result in experiment [7] and in experiment [5] was Active. Moreover, the result in [8], in [9] and in experiment [10] was inactive. Further, in experiment [3], the inhibition result is “inactive”.

Consider `O=C(NCCSSCCNC(=O)/C(Cc1cccc(O)c1)=N/O)/C(Cc1cccc(O)c1)=N/O`, for which the inhibition entry in experiment [2] and in experiment [3] was “Active” each time. Besides, the Activity in [1] came out at 80%. Further, the inhibition entry in experiment [4] was “inactive”. In addition, the “caspase 3 activation” value in [5] is on record as 30%. Moreover, the result in experiment [6] was Active.

One may read the IC50 as the point on the concentration scale where inhibition reaches its midpoint. Read a low IC50 as greater potency in that assay. As to `O=C(NCCSSCCNC(=O)/C(Cc1ccc(O)c(Br)c1)=N/O)/C(Cc1ccc(O)c(Br)c1)=N/O` [PSAMMAPLIN A], the IC50 is 4.2 nM in experiment [11] and 18.6 nM in experiment [14]. Besides, the inhibition result in experiment [2] and in experiment [3] was “Active” in each case. Also, the values for the Activity result in [12] and in experiment [1] were “tde” and 60%, respectively. Moreover, in [4], the inhibition result is “inactive”. Also, the result in experiment [5] and in experiment [13] was Active.

With `Cc1ccc(C(=O)Nc2ccc(S(=O)(=O)O)c3cc(S(=O)(=O)O)cc(S(=O)(=O)O)c23)cc1NC(=O)c1cccc(NC(=O)Nc2cccc(C(=O)Nc3cc(C(=O)Nc4ccc(S(=O)(=O)O)c5cc(S(=O)(=O)O)cc(S(=O)(=O)O)c45)ccc3C)c2)c1`, in experiment [2], the inhibition entry is “Active”.

As to `CSCCNC(=O)/C(Cc1ccc(O)c(Br)c1)=N/O`, in experiment [3], the inhibition entry was “inactive”. In experiment [13], the outcome was Active.

Take `O=C(NCCSSCCNC(=O)/C(Cc1ccc(O)c(F)c1)=N/O)/C(Cc1ccc(O)c(F)c1)=N/O`: the inhibition entry in experiment [2] and in [3] was “Active” throughout. In addition, the Activity in experiment [1] is reported as 80%. The inhibition result in experiment [4] was “inactive”. Further, in experiment [5], the “caspase 3 activation” value stood at 30%. Besides, the outcome in experiment [6] was Active.

With `O=C(NCCCCSSCCCCNC(=O)/C(Cc1ccc(O)c(Br)c1)=N/O)/C(Cc1ccc(O)c(Br)c1)=N/O`, the inhibition entry in experiment [3] was “inactive”.

Consider `O=C(NCCCCCCSSCCCCCCNC(=O)/C(Cc1ccc(O)c(Br)c1)=N/O)/C(Cc1ccc(O)c(Br)c1)=N/O`, for which the inhibition result in [3] is “inactive”.

Turning to `O=C(NCCCCCCNC(=O)/C(Cc1ccc(O)c(Br)c1)=N/O)/C(Cc1ccc(O)c(Br)c1)=N/O`, the inhibition result in [3] is “inactive”.

With `Nc1ccccc1NC(=O)c1ccc(CNC(=O)OCc2cccnc2)cc1`, the result in experiment [1] was Active.

For `O=C(NCCSSCCNC(=O)/C(Cc1cc(Br)c(O)c(Br)c1)=N/O)/C(Cc1cc(Br)c(O)c(Br)c1)=N/O`, the inhibition entry in [2] was “Active”. The inhibition result in experiment [3] and in experiment [4] was “inactive” throughout. In [1], the Activity turned out to be 80%. In addition, in experiment [6], the outcome was Active. The result in experiment [15] was inactive.

Regarding `O=C(CCc1ccc(O)c(Br)c1)NCCSSCCNC(=O)CCc1ccc(O)c(Br)c1`, the inhibition entry in [2] was “Active”. Also, the inhibition result in experiment [3] and in experiment [4] was “inactive” throughout. Further, the Activity in experiment [1] was found to be 80%. Further, in experiment [15], the result was inactive.

Consider `O=C(NCCCCCSSCCCCCNC(=O)/C(Cc1ccc(O)c(Br)c1)=N/O)/C(Cc1ccc(O)c(Br)c1)=N/O`, for which the inhibition entry in experiment [3] was “inactive”.

The values above are taken from ChEMBL document CHEMBL1817548, “Epigenetic profiling of the antitumor natural product psammaplin A and its analogues” (Bioorg Med Chem, 2011).
